Laboratory results from ChEMBL document CHEMBL3259690, “Synthesis, structure-activity relationships, and biological studies of chromenochalcones as potential antileishmanial agents” (J Med Chem, 2014).
pIC50: −log10 of the molar value. The source made the active and inactive calls. No cut-off for these calls is given here.

Key:
[1] = Cytotoxicity against African green monkey Vero cells after 72 hrs by MTT assay; format: cell-based; details: chlorocebus sabaeus
In short: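 Vero cells at 1 × 10⁵/mL exposed to seven concentrations from 400 μM at 37 °C, 5% CO₂, for 72 h. MTT (5 mg/mL) added for 2 h at 37 °C, formazan dissolved in DMSO, absorbance read at 544 nm. CC₅₀ estimated by the Huber and Koella method; at least duplicate measurements.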

[2] = Selectivity index, ratio of CC50 for African green monkey Vero cells to IC50 for Leishmania donovani MHOM/IN/80/Dd8 intracellular amastigote form expressing luciferase gene infected in mouse J774A1 cells; format: functional, J774.A1
In short: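 Ratio of CC₅₀ in Vero cells (72 h MTT) to IC₅₀ against luciferase-expressing amastigotes in J774A.1 macrophages (72 h luminescence).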

[3] = tested on: Leishmania donovani; experiment: Antileishmanial activity against intracellular amastigote form of Leishmania donovani MHOM/IN/80/Dd8 expressing luciferase gene infected in mouse J774A1 cells after 72 hrs by luminescence analysis; format: functional, organism-based; details: MHOM/IN/80/Dd8, J774.A1, 72 h
In short: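 J774A.1 macrophages (4 × 10⁴/mL, RPMI-1640 + 10% HIFBS, 37 °C, 5% CO₂), after 24 h infected with stationary-phase luciferase promastigotes (4 × 10⁵/mL). Free parasites washed off after 24 h. Compound added at up to 7 dilutions from 40 μM for 72 h. Luminescence read after Steady Glo in PBS. IC₅₀ from four-parameter Hill fit; at least duplicate measurements.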

[4] = tested on: Leishmania donovani; experiment: Antileishmanial activity against extracellular promastigote form of Leishmania donovani MHOM/IN/80/Dd8 expressing firefly luciferase gene assessed as inhibition of parasitic multiplication at 25 uM after 96 hrs by luminescence analysis; format: functional; details: for inhibition at 25 µM: MHOM/IN/80/Dd8, 96 h
In short: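 Late-log luciferase-expressing Dd8 promastigotes, 5 × 10⁵/mL in complete M-199, incubated with compound at 24 °C for 96 h. Aliquot mixed with Steady Glo and luminescence read as RLU. Inhibition of multiplication taken from luciferase signal of treated versus untreated parasites.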

[5] = tested on: Leishmania donovani; experiment: Antileishmanial activity against Leishmania donovani MHOM/IN/80/Dd8 amastigotes infected in syrian golden hamster assessed as decrease in parasite count in spleen at 30 mg/kg/day, po for 5 days measured on day 7 after last dose administration by giemsa staining; format: functional; details: MHOM/IN/80/Dd8, Spleen
In short: (§1)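 Golden hamsters of either sex infected intracardially with 1 × 10⁷ L. donovani Dd8 amastigotes. After 15−20 days, pretreatment spleen biopsy; animals with +1 grade infection (5−10 amastigotes/100 spleen cell nuclei) used, 5−6 per compound. Aqueous suspensions dosed IP or PO for 5−10 consecutive days starting 2 days after biopsy. Splenic biopsies on day 7 and 28 after last dose, Giemsa counts; PI = 100 − [(ANAT×100)/(INAT×TIUC)].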

[6] = tested on: Leishmania donovani; experiment: Antileishmanial activity against Leishmania donovani MHOM/IN/80/Dd8 amastigotes infected in syrian golden hamster assessed as decrease in parasite count in spleen at 30 mg/kg/day, po for 5 days measured on day 28 after last dose administration by giemsa staining; format: functional; details: MHOM/IN/80/Dd8, Spleen; in short: as §1
[7] = tested on: Leishmania donovani; experiment: Antileishmanial activity against Leishmania donovani MHOM/IN/80/Dd8 amastigotes infected in syrian golden hamster assessed as decrease in parasite count in spleen at 40 mg/kg/day, ip for 5 days measured on day 7 after last dose administration by giemsa staining; format: functional, organism-based; in short: as §1
[8] = tested on: Leishmania donovani; experiment: Antileishmanial activity against Leishmania donovani MHOM/IN/80/Dd8 amastigotes infected in syrian golden hamster assessed as decrease in parasite count in spleen at 40 mg/kg/day, ip for 5 days measured on day 28 after last dose administration by giemsa staining; format: functional, organism-based; in short: as §1
[9] = tested on: Leishmania donovani; experiment: Antileishmanial activity against Leishmania donovani MHOM/IN/80/Dd8 amastigotes infected in syrian golden hamster assessed as decrease in parasite count in spleen at 50 mg/kg/day, po for 5 days measured on day 7 after last dose administration by giemsa staining; format: functional; details: MHOM/IN/80/Dd8, Spleen; in short: as §1
[10] = tested on: Leishmania donovani; experiment: Antileishmanial activity against Leishmania donovani MHOM/IN/80/Dd8 amastigotes infected in syrian golden hamster assessed as decrease in parasite count in spleen at 50 mg/kg/day, po for 5 days measured on day 28 after last dose administration by giemsa staining; format: functional; details: MHOM/IN/80/Dd8, Spleen; in short: as §1
[11] = Cytotoxicity against mouse J774A1 cells infected with Leishmania donovani expressing luciferase gene; format: cell-based; details: j774.a1

pIC50 [3]	Compound	CC50 at 72 h [1]	Ratio CC50/IC50 [2]	inhibition at 25 µM [4]	also measured
< 4.70	COc1ccc(C(=O)c2cc3cc(/C=C/C(=O)c4ccc5c(c4O)C=CC(C)(CCC=C(C)C)O5)ccc3o2)cc1 (stereo unspecified)	–	–	92.9%	–
< 4.70	CC(C)=CCCC1(C)C=Cc2c(ccc(C(=O)/C=C/c3ccc(O)c(C=O)c3)c2O)O1 (stereo unspecified)	–	–	94.6%	–
< 4.70	CC(C)=CCCC1(C)C=Cc2c(ccc(C(=O)/C=C/c3ccc4oc(C(=O)c5ccccc5)cc4c3)c2O)O1 (stereo unspecified)	–	–	94.4%	–
< 4.70	COc1ccc(/C=C/C(=O)c2ccc3c(c2O)CCC(C)(CCCC(C)C)O3)cc1 (stereo unspecified)	–	–	62.3%	–
5.20	CC(C)=CCCC1(C)C=Cc2c(ccc(C(=O)/C=C/c3ccc(OCCN4CCCCC4)cc3)c2OCCN2CCCCC2)O1 (stereo unspecified)	–	31.9	99.9%	–
4.96	CC(C)=CCCC1(C)C=Cc2c(ccc(C(=O)CCc3cccnc3)c2O)O1 (stereo unspecified)	266 µM	24.1	98.5%	–
< 4.70	CC(C)=CCCC1(C)C=Cc2c(ccc(/C=C/C(=O)c3ccc(C)cc3)c2O)O1 (stereo unspecified)	–	–	92.7%	–

Further lines, the compound ahead of its results:

Compound	pIC50 [3]	CC50 at 72 h [1]	Ratio CC50/IC50 [2]	inhibition at 25 µM [4]	also measured
CC(C)=CCCC1(C)C=Cc2c(ccc(C(=O)/C=C/c3ccc(O)cc3)c2O)O1 (stereo unspecified) [LESPEOL]	4.78	190 µM	11.5	97.5%	–
CCCCCCCCCCCCCCCCOP(=O)([O-])OCC[N+](C)(C)C [MILTEFOSINE]	–	–	–	100%	inhibition in vivo at 30 mg/kg/day [5]: 98.5%; inhibition in vivo at 30 mg/kg/day [6]: 83.2%
CC(C)=CCCC1(C)C=Cc2c(ccc(C(=O)/C=C/c3ccc4occc4c3)c2O)O1 (stereo unspecified)	< 4.70	–	–	96.5%	–
sodium stibogluconate	–	–	–	–	inhibition [7]: 89.5%; inhibition [8]: 72.5%; inhibition [4]: inactive
CC(C)=CCCC1(C)C=Cc2c(ccc(C(=O)/C=C/c3cccnc3)c2OCCN2CCCCC2)O1 (stereo unspecified)	5.77	65.2 µM	38.3	99.8%	inhibition in vivo at 50 mg/kg/day [9]: 73.2%; inhibition in vivo at 50 mg/kg/day [10]: 50%
CC(C)=CCCC1(C)C=Cc2c(ccc(/C=C/C(=O)c3ccc(C)c(C)c3)c2O)O1 (stereo unspecified)	< 4.70	–	–	93.2%	–
CC(C)=CCCC1(C)C=Cc2c(ccc(C(=O)/C=C/c3cc4cc(C)ccc4nc3Cl)c2O)O1 (stereo unspecified)	–	–	–	100%	Activity [11]: Toxic
CC(=O)N1N=C(c2ccc3c(c2O)C=CC(C)(CCC=C(C)C)O3)CC1c1cccnc1 (stereo unspecified)	5.19	88.5 µM	13.8	99.5%	–
CC(C)=CCCC1(C)C=Cc2c(ccc(C(=O)/C=C/c3cc(C=O)ccc3O)c2O)O1 (stereo unspecified)	4.97	59.4 µM	5.5	91.2%	–
CC(C)=CCCC1(C)C=Cc2c(ccc(C(=O)/C=C/c3cccc(-c4ncc(-c5cccc(O)c5)o4)c3)c2O)O1 (stereo unspecified)	5.24	> 400 µM	>68.9	99.5%	–
